Experimental findings from ChEMBL document CHEMBL1140478, “Preparation and antitubercular activities of alkylated amino alcohols and their glycosylated derivatives” (Bioorg Med Chem, 2007) are described below.

Usually MIC stands for the lowest concentration found to suppress growth.

Data set [1] relates to Mycobacterium tuberculosis. In words: Antimycobacterial activity against Mycobacterium tuberculosis H37Rv by microplate alamar blue assay. Type of data set: functional. Summed up: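 M. tuberculosis H37Rv (ATCC 27294) exposed to decreasing compound concentrations in Middlebrook 7H9 medium. Growth read by Microplate Alamar Blue Assay. MIC taken as the lowest concentration that […]. Values are means of three separate experiments. Rifampicin at 1.0 µg/mL served as internal control.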
A general note: Alamar Blue is a resazurin reagent that responds to reducing activity.

In data set [2] the test system is J774.A1. Description: Cytotoxicity against mouse […] cells at 0.005 ug/mL by MTT assay. The data set is classed as cell-based. The essentials:
(§1)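 Supernatants removed, cells given supplemented RPMI plus MTT (5 mg/mL) for 4 h at 37 °C, 5% CO2. Reaction stopped with acidic isopropanol (HCl), 10 min at room temperature, OD read at 570 nm. Proliferation and cytotoxicity calculated by formulae.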
(In general: Tetrazolium assays rely on reduction of a dye to a coloured formazan, in cell work by metabolically active cells.)

Data set [3] is described as follows: Cell proliferation of mouse […] cells at 0.005 ug/mL by MTT assay. The data set is classed as ADME, cell-based, J774.A1. As to conditions: J774A.1 cells, read-out: Activity; call rule not given here. Summed up: as §1
The nature of data set [4]: Cell proliferation of mouse […] cells at 0.05 ug/mL by MTT assay. The data set is classed as ADME, cell-based, J774.A1. As to conditions: J774A.1 cells, read-out: Activity. Summed up: as §1
In data set [5] the test system is J774.A1. In words: Cytotoxicity against mouse […] cells at 0.5 ug/mL by MTT assay. The data set is classed as cell-based. The essentials: as §1
Data set [6] relates to J774.A1. Description: Cytotoxicity against mouse […] cells at 0.05 ug/mL by MTT assay. The data set is classed as cell-based. The essentials:
as §1

Data set [7] in a line: Cell proliferation of mouse […] cells at 0.5 ug/mL by MTT assay. The settings on record: J774A.1 cells, read-out: Activity. Type of data set: ADME, cell-based, J774.A1. The essentials:
as §1

A value given as a limit tells only on which side of the number the result lay.

Regarding `CCCCC(CC)CN(CCO)C[C@H]1O[C@@H]2OC(C)(C)O[C@@H]2[C@H]2OC(C)(C)O[C@H]21` (stereo partly specified), the MIC in data set [1] was greater than 240 µM.

The compound `CCCCCCCCCCCCCCNCCO` [MYRALACT] had an MIC in data set [1] of 51 µM. In other words, the double-digit micromolar range.

Compound `CCCCCCCCCCC(O)CNC[C@H]1O[C@@H]2OC(C)(C)O[C@@H]2[C@H]2OC(C)(C)O[C@H]21` (stereo partly specified) yielded an MIC in data set [1] of 28 µM.

As to `CCCCCCCCCCN(CCO)C[C@H]1O[C@@H]2OC(C)(C)O[C@@H]2[C@H]2OC(C)(C)O[C@H]21`, in data set [1], the MIC amounted to 225 µM.

`CCCCCCCCCCC(O)CN` (stereo unspecified) gave an MIC in data set [1] of 15 µM. Also, the Activity result in the data set on J774.A1 [2] is recorded as “Not Active”; in the data set with J774.A1 [5], 31.1%; in the data set on J774.A1 [6], “Not Active”. Besides, the viability at 0.005 ug/mL in data set [3] amounted to 110%. Moreover, the viability at 0.05 ug/mL in data set [4] was 112%. The viability at 0.5 ug/mL in data set [7] was determined as 96.4%.

Compound `CCCCCCCCCCCCNCCO` displayed an MIC in data set [1] of 27 µM. Moreover, the results for the Activity in the data set on J774.A1 [2], with J774.A1 [5] and in the data set on J774.A1 [6] were 12.1%, 21.3% and 8.4%, respectively. The viability at 0.005 ug/mL in data set [3] was found to be 92.7%. Besides, the viability at 0.05 ug/mL in data set [4] came to 77.6%. In data set [7], the viability at 0.5 ug/mL worked out at 90.9%.

For `CCCCCCCCCCCCCCCCNCCO`, the MIC in data set [1] is 46 µM.

Regarding `NNC(=O)c1ccncc1` [ISONIAZID], the MIC in data set [1] stood at 0.2 µg/mL.

Turning to `CCCCCCCCCCCCCCN(CCO)C[C@H]1O[C@@H]2OC(C)(C)O[C@@H]2[C@H]2OC(C)(C)O[C@H]21`, the MIC in data set [1] came to 12 µM. The Activity result with J774.A1 [2], in the data set with J774.A1 [5] and in the data set on J774.A1 [6] was “Not Active” each time. For the same compound, the viability at 0.005 ug/mL in data set [3] stood at 113%. Besides, the viability at 0.05 ug/mL in data set [4] was found to be 135%. Besides, in data set [7], the viability at 0.5 ug/mL came to 118%.

In data set [1], `CCCCCCCCCCNCCO` had an MIC of 248 µM.

Regarding `CO[C@H]1/C=C/O[C@@]2(C)Oc3c(C)c(O)c4c(O)c(c(/C=N/N5CCN(C)CC5)c(O)c4c3C2=O)NC(=O)/C(C)=C\C=C\[C@H](C)[C@H](O)[C@@H](C)[C@@H](O)[C@@H](C)[C@H](OC(C)=O)[C@@H]1C` [RIFAMPIN], in data set [1], the lowest concentration to inhibit growth (MIC) was 1 µg/mL.

In data set [1], `CCCCCCCCCCCCN(CCO)C[C@H]1O[C@@H]2OC(C)(C)O[C@@H]2[C@H]2OC(C)(C)O[C@H]21` yielded an MIC of 6 µM. In addition, the Activity result with J774.A1 [2], in the data set with J774.A1 [5] and in the data set on J774.A1 [6] was “Not Active” each time. Also, the viability at 0.005 ug/mL in data set [3] is 98.3%. The viability at 0.05 ug/mL in data set [4] stood at 98.9%. Also, the viability at 0.5 ug/mL in data set [7] was found to be 96.6%.

For `CCCCCCCCN(CCO)C[C@H]1O[C@@H]2OC(C)(C)O[C@@H]2[C@H]2OC(C)(C)O[C@H]21`, in data set [1], 241 µM was the least that counted as inhibitory (MIC).

Consider `CC[C@@H](CO)NCCN[C@@H](CC)CO` [ETHAMBUTOL], for which the MIC in data set [1] turned out to be 3.25 µg/mL.

`CCCCC(CC)CNCCO` (stereo unspecified): in data set [1], the minimum inhibitory concentration (MIC) is greater than 578 µM.

As for `CCCCCCCCNCCO`, in data set [1], the MIC turned out to be 578 µM.

Compound `CCCCCCCCCCCCCCCCN(CCO)C[C@H]1O[C@@H]2OC(C)(C)O[C@@H]2[C@H]2OC(C)(C)O[C@H]21` came in with an MIC in data set [1] of 11 µM. The Activity is recorded as 10.6% in the data set with J774.A1 [2], 17.4% in the data set with J774.A1 [5] and 16.3% in the data set on J774.A1 [6]. The viability at 0.005 ug/mL in data set [3] was found to be 104%. Also, the viability at 0.5 ug/mL in data set [7] stood at 149%.
